ChEMBL document CHEMBL4190396, “Discovery of Novel Small-Molecule Inhibitors of NF-κB Signaling with Antiinflammatory and Anticancer Properties” (J Med Chem, 2018)
Active and inactive are the calls of the source. No cut-off for these calls is given here.

Key:
[1] = system: RAW264.7; experiment: Inhibition of LPS-induced PI3K phosphorylation in mouse RAW264.7 cells at 1 to 10 uM preincubated for 1 hr followed by LPS stimulation for 15 to 30 mins by Western blot method; assay type: cell-based
Outline: (§1)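 RAW 264.7 cells, 3×10^6 per dish overnight, pretreated 1 h with 1, 5 or 10 µM, then LPS 100 ng/mL for 15 or 30 min; nuclear/cytoplasmic lysates (20–30 µg) run on 10% SDS-PAGE, immunoblotted for phospho/total proteins, GAPDH loading control, ECL, densitometry; three independent experiments.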

[2] = molecular target: Tumor necrosis factor receptor superfamily member 1A (Homo sapiens, UniProt P19438); experiment: Inhibition of TNFR in TLR null HEK-blue cells assessed as decrease in TNFalpha-stimulated NF-kappaB activation-mediated SEAP production after 24 hrs by Quanti-blue-based assay; assay type: cell-based
Sequence of Tumor necrosis factor receptor superfamily member 1A (P19438 whole entry): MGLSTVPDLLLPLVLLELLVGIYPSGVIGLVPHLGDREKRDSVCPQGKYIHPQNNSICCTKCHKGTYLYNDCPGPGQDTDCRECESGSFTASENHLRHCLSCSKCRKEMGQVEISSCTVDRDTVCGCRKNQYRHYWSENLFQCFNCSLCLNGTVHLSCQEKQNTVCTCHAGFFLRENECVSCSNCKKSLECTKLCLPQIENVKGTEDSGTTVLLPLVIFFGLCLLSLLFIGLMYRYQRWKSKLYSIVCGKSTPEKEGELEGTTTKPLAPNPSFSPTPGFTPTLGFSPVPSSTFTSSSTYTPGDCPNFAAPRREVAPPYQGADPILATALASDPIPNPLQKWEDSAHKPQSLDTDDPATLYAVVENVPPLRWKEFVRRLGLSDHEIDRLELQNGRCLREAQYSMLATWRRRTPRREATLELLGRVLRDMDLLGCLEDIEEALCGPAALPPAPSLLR

[3] = system: HeLa; experiment: Cell cycle arrest in human HeLa cells assessed as accumulation at S phase at 10 uM after 24 hrs by propidium iodide staining based flow cytometry (reference value: 34.9%); assay type: functional
Outline: (§2)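 HeLa cells, 3×10^5/well, attached overnight, switched to serum-free medium for synchronisation, then DMSO or 5, 10, 20 µM for 24 h; cells fixed, PI-stained, G0/G1, S and G2/M fractions by flow cytometry; n = 3, mean ± SD.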

[4] = molecular target: Toll-like receptor 9 (Homo sapiens) (UniProt Q9NR96); experiment: Antagonist activity at human TLR9 expressed in HEK293 cells assessed as decrease in CpG-ODN2006-induced NF-kappaB activation-mediated SEAP production at 10^-9 to 10^-5 M after 24 hrs by Quanti-blue-based assay; assay type: cell-based
Sequence of Toll-like receptor 9 (Homo sapiens) (Q9NR96 whole entry): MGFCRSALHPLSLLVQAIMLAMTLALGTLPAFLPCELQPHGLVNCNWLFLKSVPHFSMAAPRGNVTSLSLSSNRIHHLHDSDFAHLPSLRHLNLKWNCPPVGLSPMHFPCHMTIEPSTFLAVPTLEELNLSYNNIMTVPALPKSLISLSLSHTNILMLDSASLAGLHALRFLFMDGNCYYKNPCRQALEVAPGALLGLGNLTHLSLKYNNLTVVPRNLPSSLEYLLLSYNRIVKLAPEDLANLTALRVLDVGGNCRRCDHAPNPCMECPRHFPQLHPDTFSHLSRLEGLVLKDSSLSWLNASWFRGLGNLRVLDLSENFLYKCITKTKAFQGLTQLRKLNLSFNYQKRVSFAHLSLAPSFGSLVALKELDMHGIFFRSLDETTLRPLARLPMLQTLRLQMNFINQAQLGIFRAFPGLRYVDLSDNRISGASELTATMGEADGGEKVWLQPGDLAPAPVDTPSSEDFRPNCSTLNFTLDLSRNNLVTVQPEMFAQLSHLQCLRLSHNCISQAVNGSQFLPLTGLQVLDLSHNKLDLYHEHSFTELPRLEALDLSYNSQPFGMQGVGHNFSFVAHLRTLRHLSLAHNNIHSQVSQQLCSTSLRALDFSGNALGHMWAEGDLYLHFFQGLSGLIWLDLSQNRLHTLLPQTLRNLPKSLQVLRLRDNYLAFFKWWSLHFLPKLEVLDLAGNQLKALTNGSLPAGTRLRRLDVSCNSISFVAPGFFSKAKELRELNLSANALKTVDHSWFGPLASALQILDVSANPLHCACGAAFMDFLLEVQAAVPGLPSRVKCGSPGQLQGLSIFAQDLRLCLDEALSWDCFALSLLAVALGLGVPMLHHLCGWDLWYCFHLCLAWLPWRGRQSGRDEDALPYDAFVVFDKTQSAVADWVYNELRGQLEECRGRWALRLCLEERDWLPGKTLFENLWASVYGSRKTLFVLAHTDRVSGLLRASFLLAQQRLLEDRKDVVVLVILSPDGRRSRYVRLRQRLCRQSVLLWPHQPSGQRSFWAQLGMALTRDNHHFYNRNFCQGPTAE
Outline: (§3)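 HEK293 cells stably carrying a human TLR plus an NF-κB-driven SEAP reporter, seeded 5×10^4/well for 24 h at 37 °C, then stimulated: Pam3CSK4 100 µg/mL (TLR1/2), Pam2CSK4 100 µg/mL, poly I:C 5 µg/mL (TLR3), LPS 20 ng/mL (TLR4), flagellin 100 ng/mL (TLR5), R848 1 µg/mL (TLR7, TLR8), CpG-ODN2006 1 µg/mL (TLR9). After 24 h with compound, supernatant mixed with QUANTI-Blue, 1 h 37 °C, OD 620 nm.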

[5] = system: HEK293; experiment: Cytotoxicity against HEK293 cells expressing human TLR7 assessed as reduction in cell viability up to 20 uM after 24 hrs by WST-1 assay; assay type: cell-based; settings: hek293, 24 h
Outline: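 HEK hTLR7 cells seeded 5×10^4/well, 24 h, then exposed to a concentration series for 24 h; WST-1 reagent added at 37 °C until colour developed (30 min–2 h), absorbance 450 nm.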

[6] = system: RAW264.7; experiment: Inhibition of LPS-induced JNK phosphorylation in mouse RAW264.7 cells at 1 to 10 uM preincubated for 1 hr followed by LPS stimulation for 15 to 30 mins by Western blot method; assay type: cell-based; outline: as §1
[7] = molecular target: Tyrosine-protein kinase SYK (Homo sapiens) (UniProt P43405); experiment: Inhibition of wild-type human partial length SYK (D354 to N635 residues) expressed in bacterial expression system assessed as residual activity at 10 uM by Kinomescan method
[8] = system: HeLa; experiment: Cell cycle arrest in human HeLa cells assessed as accumulation at G0/G1 phase at 20 uM after 24 hrs by propidium iodide staining based flow cytometry (reference value: 49.4%); assay type: functional; outline: as §2
[9] = molecular target: T1, Toll-like receptor 7 (Homo sapiens) (UniProt Q9NYK1); experiment: Antagonist activity at human TLR7 expressed in HEK293 cells assessed as decrease in R848-induced NF-kappaB activation-mediated SEAP production at 10^-9 to 10^-5 M after 24 hrs by Quanti-blue-based assay; assay type: cell-based; outline: as §3
T1 sequence (whole entry): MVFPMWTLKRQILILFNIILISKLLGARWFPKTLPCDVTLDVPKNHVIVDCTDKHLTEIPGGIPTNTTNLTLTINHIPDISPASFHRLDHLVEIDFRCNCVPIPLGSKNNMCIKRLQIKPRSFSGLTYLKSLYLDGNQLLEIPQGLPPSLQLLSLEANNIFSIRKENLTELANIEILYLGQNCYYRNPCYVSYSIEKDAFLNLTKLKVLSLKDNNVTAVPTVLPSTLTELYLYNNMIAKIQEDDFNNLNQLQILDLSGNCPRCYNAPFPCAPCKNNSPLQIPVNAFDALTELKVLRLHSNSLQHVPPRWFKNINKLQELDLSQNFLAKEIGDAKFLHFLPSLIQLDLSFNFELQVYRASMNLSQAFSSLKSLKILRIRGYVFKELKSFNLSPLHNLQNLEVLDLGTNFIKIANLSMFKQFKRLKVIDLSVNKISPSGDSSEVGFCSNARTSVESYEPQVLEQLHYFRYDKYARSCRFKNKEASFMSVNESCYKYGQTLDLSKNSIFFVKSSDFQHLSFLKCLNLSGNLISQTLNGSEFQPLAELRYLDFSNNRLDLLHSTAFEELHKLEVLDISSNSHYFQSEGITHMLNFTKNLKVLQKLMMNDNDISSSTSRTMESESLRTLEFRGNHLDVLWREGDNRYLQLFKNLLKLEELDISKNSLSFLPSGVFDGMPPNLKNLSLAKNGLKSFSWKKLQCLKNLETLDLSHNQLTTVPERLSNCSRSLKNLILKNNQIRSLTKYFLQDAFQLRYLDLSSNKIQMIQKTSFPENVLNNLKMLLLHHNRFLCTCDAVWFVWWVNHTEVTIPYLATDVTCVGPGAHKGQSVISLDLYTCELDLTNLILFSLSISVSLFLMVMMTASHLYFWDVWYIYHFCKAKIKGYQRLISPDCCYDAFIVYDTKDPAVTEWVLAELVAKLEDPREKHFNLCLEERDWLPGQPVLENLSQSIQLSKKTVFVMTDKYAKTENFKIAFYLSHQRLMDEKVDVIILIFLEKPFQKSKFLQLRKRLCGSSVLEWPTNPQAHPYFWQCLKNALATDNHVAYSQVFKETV

Question: How did the inhibition [1] turn out when `O=C(NNC(=O)c1csc(-c2ccc(Cl)cc2Cl)n1)c1ccccn1` was run?
Answer: The inhibition was “Active”.

Question: What about the IC50 [2] of the same compound?
Answer: Its IC50 is 770 nM.

Question: And the Activity [3]?
Answer: Its Activity is 41.7%.

Question: What about the inhibition [4] of the same compound?
Answer: Its inhibition is “Active”.

Question: What about the Activity [5] of the same compound?
Answer: The Activity was “Non-Toxic”.

Question: And the inhibition [6]?
Answer: Its inhibition is “inactive”.

Question: What about the inhibition [7] of the same compound?
Answer: The inhibition was “inactive”.

Question: And the Activity [8]?
Answer: Its Activity is 67%.

Question: And the inhibition [9]?
Answer: The inhibition was “Active”.
